In ChEMBL document CHEMBL1157620, “1-(Aryl)-6-[alkoxyalkyl]-3-azabicyclo[3.1.0]hexanes and 6-(aryl)-6-[alkoxyalkyl]-3-azabicyclo[3.1.0]hexanes: a new series of potent and selective triple reuptake inhibitors” (J Med Chem, 2010):

Columns and labels:
[1] = biological target: Sodium-dependent serotonin transporter (Homo sapiens, UniProt P31645); test: Displacement of [3H]citalopram from human recombinant SERT expressed in BacMam virus-transduced cells by scintillation proximity assay; assay type: cell-based
Sequence of Sodium-dependent serotonin transporter (P31645 whole entry): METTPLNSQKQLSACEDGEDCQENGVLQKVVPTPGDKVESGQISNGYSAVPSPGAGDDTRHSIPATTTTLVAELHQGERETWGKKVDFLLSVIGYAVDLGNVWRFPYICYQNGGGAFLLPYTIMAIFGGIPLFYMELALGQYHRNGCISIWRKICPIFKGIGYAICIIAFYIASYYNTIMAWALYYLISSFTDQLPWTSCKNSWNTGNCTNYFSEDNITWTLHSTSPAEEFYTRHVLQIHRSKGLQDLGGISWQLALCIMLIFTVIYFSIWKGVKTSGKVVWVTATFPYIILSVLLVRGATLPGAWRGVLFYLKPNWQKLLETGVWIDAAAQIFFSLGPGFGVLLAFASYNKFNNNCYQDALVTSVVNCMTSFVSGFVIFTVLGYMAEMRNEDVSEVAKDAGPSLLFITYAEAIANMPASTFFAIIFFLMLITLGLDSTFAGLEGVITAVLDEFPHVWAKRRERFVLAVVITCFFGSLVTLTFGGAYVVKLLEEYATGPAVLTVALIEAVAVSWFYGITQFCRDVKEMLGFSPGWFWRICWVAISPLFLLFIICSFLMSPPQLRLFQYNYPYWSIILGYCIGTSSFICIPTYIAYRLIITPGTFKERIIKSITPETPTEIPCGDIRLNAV
How it was run: (§1)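 BacMam-transduced membranes in SPA format. SERT: 1 mg/mL beads, 6 μg/mL membranes, 3 nM [3H]citalopram. NET: 2 mg/mL beads, 40 μg/mL membranes, 10 nM [3H]nisoxetine. Incubated overnight at room temperature; pKi from pIC50 by Cheng-Prusoff.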

[2] = biological target: Sodium-dependent noradrenaline transporter (Homo sapiens, UniProt P23975); test: Displacement of [3H]nisoxetine from human recombinant NET expressed in BacMam virus-transduced cells by scintillation proximity assay; assay type: cell-based; how it was run: as §1
Sequence of Sodium-dependent noradrenaline transporter (P23975 whole entry): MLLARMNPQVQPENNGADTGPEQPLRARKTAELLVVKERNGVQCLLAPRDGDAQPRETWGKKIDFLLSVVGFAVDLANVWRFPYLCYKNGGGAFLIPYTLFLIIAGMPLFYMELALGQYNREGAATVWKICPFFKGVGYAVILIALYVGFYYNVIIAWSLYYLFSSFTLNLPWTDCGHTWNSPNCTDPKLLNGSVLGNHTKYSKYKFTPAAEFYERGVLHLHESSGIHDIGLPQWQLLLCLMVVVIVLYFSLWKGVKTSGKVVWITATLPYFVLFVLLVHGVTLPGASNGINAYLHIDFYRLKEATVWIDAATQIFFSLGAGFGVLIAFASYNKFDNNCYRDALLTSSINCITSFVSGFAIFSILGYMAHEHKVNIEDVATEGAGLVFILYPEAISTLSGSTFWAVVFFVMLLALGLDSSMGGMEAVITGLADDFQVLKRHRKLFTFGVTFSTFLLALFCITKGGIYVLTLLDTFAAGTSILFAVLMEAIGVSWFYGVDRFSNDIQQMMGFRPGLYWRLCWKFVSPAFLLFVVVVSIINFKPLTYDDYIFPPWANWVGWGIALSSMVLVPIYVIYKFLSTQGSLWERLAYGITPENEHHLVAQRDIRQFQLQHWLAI

[3] = biological target: Sodium-dependent dopamine transporter (Homo sapiens, UniProt Q01959); test: Displacement of [3H]WIN-35428 from human recombinant DAT expressed in BacMam virus-transduced cells by scintillation proximity assay; assay type: cell-based
Sequence of Sodium-dependent dopamine transporter (Q01959 whole entry): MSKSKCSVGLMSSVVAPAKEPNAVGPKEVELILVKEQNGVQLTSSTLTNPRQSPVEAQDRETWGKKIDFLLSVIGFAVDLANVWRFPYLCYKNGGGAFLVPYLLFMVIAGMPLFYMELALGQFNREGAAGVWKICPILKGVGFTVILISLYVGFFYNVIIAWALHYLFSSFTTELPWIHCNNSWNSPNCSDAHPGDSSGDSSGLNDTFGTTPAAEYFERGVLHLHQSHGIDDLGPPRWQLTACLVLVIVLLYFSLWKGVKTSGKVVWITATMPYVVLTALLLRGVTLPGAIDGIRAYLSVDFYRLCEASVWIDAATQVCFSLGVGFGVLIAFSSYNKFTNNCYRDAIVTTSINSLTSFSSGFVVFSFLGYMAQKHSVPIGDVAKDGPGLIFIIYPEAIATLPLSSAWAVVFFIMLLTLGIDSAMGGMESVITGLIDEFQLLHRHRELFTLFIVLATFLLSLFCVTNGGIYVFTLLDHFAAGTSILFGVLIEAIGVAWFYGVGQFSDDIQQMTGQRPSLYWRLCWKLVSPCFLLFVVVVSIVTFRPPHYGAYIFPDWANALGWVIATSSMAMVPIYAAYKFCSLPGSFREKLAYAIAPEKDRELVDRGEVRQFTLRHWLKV

[4] = biological target: Cytochrome P450 3A4 (Homo sapiens, UniProt P08684); test: Inhibition of human CYP3A4 by fluorescence assay
Sequence of Cytochrome P450 3A4 (P08684 whole entry): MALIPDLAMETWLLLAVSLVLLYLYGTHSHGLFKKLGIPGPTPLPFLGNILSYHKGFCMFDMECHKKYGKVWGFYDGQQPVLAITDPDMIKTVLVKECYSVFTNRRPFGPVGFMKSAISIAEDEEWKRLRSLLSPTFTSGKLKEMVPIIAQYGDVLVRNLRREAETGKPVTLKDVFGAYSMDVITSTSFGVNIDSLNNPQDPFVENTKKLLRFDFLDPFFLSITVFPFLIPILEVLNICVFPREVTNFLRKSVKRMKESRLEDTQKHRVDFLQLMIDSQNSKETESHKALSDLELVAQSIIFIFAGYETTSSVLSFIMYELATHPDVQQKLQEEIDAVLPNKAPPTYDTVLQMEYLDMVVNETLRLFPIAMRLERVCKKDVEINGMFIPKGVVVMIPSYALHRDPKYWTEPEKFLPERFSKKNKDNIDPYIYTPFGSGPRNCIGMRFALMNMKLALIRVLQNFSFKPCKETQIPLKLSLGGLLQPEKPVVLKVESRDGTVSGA

[5] = biological target: Cytochrome P450 2C9 (Homo sapiens, UniProt P11712); test: Inhibition of human CYP2C9 by fluorescence assay; assay type: ADME
Sequence of Cytochrome P450 2C9 (P11712 whole entry): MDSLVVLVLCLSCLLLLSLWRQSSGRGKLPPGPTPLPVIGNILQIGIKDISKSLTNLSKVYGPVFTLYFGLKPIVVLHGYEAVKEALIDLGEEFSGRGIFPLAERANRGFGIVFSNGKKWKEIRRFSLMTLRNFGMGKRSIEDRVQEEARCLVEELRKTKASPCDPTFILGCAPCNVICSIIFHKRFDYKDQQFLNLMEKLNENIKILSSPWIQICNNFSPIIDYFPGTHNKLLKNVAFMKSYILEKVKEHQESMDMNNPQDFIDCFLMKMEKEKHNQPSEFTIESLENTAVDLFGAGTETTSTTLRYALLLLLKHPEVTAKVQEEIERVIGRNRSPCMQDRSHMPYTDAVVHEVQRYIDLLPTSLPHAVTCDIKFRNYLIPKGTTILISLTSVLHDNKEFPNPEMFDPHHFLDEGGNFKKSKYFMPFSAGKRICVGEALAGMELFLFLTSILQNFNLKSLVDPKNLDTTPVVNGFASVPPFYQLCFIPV
How it was run: (§2)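 Recombinant human P450 bactosomes (0.1 mg/mL) in 50 mM phosphate, pH 7.4. Test compound at 0.1-10 μM, preincubated 10 min at 37 °C with fluorogenic substrate: ethoxyresorufin 0.5 μM (1A2), FCA 50 μM (2C9), BMC 10 μM (2C19), MMC 10 μM (2D6).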

[6] = biological target: Cytochrome P450 2C19 (Homo sapiens, UniProt P33261); test: Inhibition of human CYP2C19 by fluorescence assay; assay type: ADME; how it was run: as §2
Sequence of Cytochrome P450 2C19 (P33261 whole entry): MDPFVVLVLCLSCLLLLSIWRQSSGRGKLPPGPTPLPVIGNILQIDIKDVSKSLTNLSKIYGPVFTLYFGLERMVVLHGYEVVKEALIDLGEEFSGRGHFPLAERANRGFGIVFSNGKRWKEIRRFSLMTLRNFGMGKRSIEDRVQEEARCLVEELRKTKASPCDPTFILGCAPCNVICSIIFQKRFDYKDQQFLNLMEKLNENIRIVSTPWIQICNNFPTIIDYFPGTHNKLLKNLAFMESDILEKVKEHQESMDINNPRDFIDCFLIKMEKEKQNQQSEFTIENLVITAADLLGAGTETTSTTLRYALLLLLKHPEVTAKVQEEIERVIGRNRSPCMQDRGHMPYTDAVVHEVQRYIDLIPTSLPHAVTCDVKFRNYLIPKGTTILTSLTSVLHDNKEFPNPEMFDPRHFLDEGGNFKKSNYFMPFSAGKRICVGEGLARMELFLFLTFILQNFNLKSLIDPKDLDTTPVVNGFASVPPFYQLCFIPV

[7] = biological target: T1, Cytochrome P450 1A2 (Homo sapiens, UniProt P05177); test: Inhibition of human CYP1A2 by fluorescence assay; assay type: ADME; how it was run: as §2
T1 sequence (P05177 whole entry): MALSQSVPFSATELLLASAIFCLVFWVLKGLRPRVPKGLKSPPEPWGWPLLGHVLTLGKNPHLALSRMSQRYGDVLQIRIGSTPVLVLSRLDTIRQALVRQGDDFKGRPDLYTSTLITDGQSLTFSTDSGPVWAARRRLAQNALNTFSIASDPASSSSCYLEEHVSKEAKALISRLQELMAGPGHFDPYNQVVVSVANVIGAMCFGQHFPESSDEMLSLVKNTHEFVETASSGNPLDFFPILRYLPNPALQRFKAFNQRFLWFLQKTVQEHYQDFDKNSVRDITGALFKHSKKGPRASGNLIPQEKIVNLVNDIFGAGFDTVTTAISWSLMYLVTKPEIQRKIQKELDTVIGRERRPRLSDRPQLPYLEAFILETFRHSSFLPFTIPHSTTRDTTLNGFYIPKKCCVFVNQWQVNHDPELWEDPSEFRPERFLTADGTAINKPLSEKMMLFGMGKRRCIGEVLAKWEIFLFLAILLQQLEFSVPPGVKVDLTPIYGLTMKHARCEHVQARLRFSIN

[8] = biological target: Cytochrome P450 2D6 (Homo sapiens, UniProt P10635); test: Inhibition of human […] by fluorescence assay; assay type: ADME; how it was run: as §2
Sequence of Cytochrome P450 2D6 (P10635 whole entry): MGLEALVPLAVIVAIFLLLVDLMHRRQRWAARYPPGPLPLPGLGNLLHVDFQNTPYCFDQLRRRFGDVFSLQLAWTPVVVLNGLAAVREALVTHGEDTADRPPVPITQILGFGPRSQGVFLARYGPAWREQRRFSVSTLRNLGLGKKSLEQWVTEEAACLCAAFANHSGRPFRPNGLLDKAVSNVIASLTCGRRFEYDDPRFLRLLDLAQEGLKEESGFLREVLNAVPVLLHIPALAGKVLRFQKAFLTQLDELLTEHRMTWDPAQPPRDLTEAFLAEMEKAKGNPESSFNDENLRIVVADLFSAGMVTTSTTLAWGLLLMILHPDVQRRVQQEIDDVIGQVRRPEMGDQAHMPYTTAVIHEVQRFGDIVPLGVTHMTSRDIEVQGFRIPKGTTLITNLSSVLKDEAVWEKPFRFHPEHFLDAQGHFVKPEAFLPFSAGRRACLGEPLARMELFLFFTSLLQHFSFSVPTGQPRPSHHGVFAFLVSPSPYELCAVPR

| SMILES | Ki [1] | Ki [2] | Ki [3] | IC50 [4] | IC50 [5] | IC50 [6] | IC50 [7] | IC50 [8] | pKi [3] |
| --- | --- | --- | --- | --- | --- | --- | --- | --- | --- |
| CC(C)OCC[C@]1(c2ccc(Cl)c(Cl)c2)[C@@H]2CNC[C@@H]21 | 0.000316 µM | 0.00158 µM | 0.00631 µM |  |  |  |  |  |  |
| COC[C@H]1[C@@H]2CNC[C@@]21c1ccc(Cl)c(Cl)c1 (stereo in doubt) | 0.00151 µM | 0.00316 µM | 0.11 µM |  |  |  |  |  |  |
| Clc1ccc([C@@]2(COC3CCC3)[C@@H]3CNC[C@@H]32)cc1Cl | 0.000398 µM | 0.00251 µM | 0.00631 µM | 3 µM | > 10 µM | > 10 µM | > 10 µM | > 10 µM |  |
| CC(C)OC[C@H]1[C@@H]2CNC[C@@]21c1ccc(Cl)c(Cl)c1 (stereo in doubt) | 0.0002 µM | 0.000398 µM | 0.00794 µM |  |  |  |  |  |  |
| COC[C@@H]1[C@H]2CNC[C@]21c1ccc(Cl)c(Cl)c1 (stereo in doubt) | 0.0257 µM | 0.224 µM | 0.513 µM |  |  |  |  |  |  |
| Clc1ccc([C@]23CNC[C@H]2[C@@H]3COC2CCCCC2)cc1Cl (racemic) | 0.001 µM | 0.002 µM | 0.02 µM |  |  |  |  |  |  |
| Clc1ccc([C@]23CNC[C@H]2[C@@H]3COC2CCC2)cc1Cl (stereo in doubt) | 0.000631 µM | 0.00126 µM | 0.0126 µM |  |  |  |  |  |  |
| COCC[C@H]1[C@]2(C)CNC[C@]12c1ccc(Cl)c(Cl)c1 (racemic) | 0.000794 µM | 0.00316 µM | 0.0631 µM |  |  |  |  |  |  |
| CC(C)OC[C@H]1[C@@H]2CNC[C@@]21c1ccc(Cl)c(Cl)c1 (relative stereo) | 0.0398 µM | 0.2 µM | 0.251 µM |  |  |  |  |  |  |
| Clc1ccc([C@]23CNC[C@H]2[C@@H]3COC2CCCC2)cc1Cl (stereo in doubt) | 0.000501 µM | 0.000794 µM | 0.00631 µM |  |  |  |  |  |  |
| CCC(C)OCC[C@]1(c2ccc(Cl)c(Cl)c2)[C@@H]2CNC[C@@H]21 (mixture of isomers) | 0.000316 µM | 0.00398 µM | 0.00501 µM |  |  |  |  |  |  |
| Cc1csc(C[C@@H]2[C@H]3CNC[C@]32c2ccc(Cl)c(Cl)c2)n1 (stereo in doubt) | 0.0158 µM | 0.0794 µM | 0.0501 µM |  |  |  |  |  |  |
| Clc1ccc([C@]23CNC[C@H]2[C@@H]3COC2CCCC2)cc1Cl (relative stereo) | 0.000251 µM | 0.000158 µM | 0.00251 µM |  |  |  |  |  |  |
| CCOC[C@H]1[C@@H]2CN(C)C[C@]12c1ccc(Cl)c(Cl)c1 (relative stereo) | 0.00126 µM | 0.0158 µM | 0.0398 µM |  |  |  |  |  |  |
| CCC(C)OC[C@]1(c2ccc(Cl)c(Cl)c2)[C@@H]2CNC[C@@H]21 (mixture of isomers) | 0.000251 µM | 0.002 µM | 0.00794 µM |  |  |  |  |  |  |
| COC[C@H]1[C@@H]2CNC[C@@]21c1ccc2ccccc2c1 (stereo in doubt) | 0.000158 µM | 0.001 µM | 0.0501 µM |  |  |  |  |  |  |
| COCC[C@]1(c2ccc(Cl)c(Cl)c2)[C@@H]2CNC[C@@H]21 | 0.000316 µM | 0.00794 µM | 0.01 µM |  |  |  |  |  |  |
| Clc1ccc([C@@]2(COCC3CC3)[C@@H]3CNC[C@@H]32)cc1Cl | 0.000631 µM | 0.00794 µM | 0.01 µM |  | > 10 µM | > 10 µM | > 10 µM | 1 µM |  |
| FC(F)(F)COC[C@]1(c2ccc(Cl)c(Cl)c2)[C@@H]2CNC[C@@H]21 | 0.001 µM | 0.0251 µM | 0.0251 µM |  |  |  |  | 0.3 µM |  |
| Clc1ccc([C@]23CNC[C@H]2[C@@H]3COCC2CC2)cc1Cl (stereo in doubt) | 0.000955 µM | 0.00195 µM | 0.0251 µM |  |  |  |  |  |  |
| CN(C)C[C@H]1[C@@H]2CNC[C@@]21c1ccc(Cl)c(Cl)c1 (racemic) | 0.00398 µM | 0.0316 µM | 0.631 µM |  |  |  |  |  |  |
| CCCOC[C@H]1[C@@H]2CNC[C@@]21c1ccc(Cl)c(Cl)c1 (relative stereo) | 0.00955 µM | 0.0316 µM | 0.251 µM |  |  |  |  |  |  |
| Clc1ccc([C@@]23CNC[C@@H]2[C@H]3COC2CCC2)cc1Cl (stereo in doubt) | 0.0251 µM | 0.158 µM | 0.251 µM |  |  |  |  |  |  |

| SMILES | Ki [1] | Ki [2] | Ki [3] | IC50 [4] | IC50 [5] | IC50 [6] | IC50 [7] | IC50 [8] | pKi [3] |
| --- | --- | --- | --- | --- | --- | --- | --- | --- | --- |
| Clc1ccc([C@@]2(CCOC3CCC3)[C@@H]3CNC[C@@H]32)cc1Cl | 0.0002 µM | 0.00398 µM | 0.00631 µM |  |  |  |  |  |  |
| CCCOC[C@@H]1[C@H]2CNC[C@]21c1ccc(Cl)c(Cl)c1 (stereo in doubt) | 0.000251 µM | 0.000631 µM | 0.0126 µM |  |  |  |  |  |  |
| OC[C@H]1[C@@H]2CNC[C@]12c1ccc(Cl)c(Cl)c1 (racemic) | 0.0155 µM | 0.0288 µM | 0.457 µM |  |  |  |  |  |  |
| COC[C@@H]1[C@@H]2CNC[C@]12c1ccc(Cl)c(Cl)c1 (racemic) | 0.0724 µM | 1.29 µM | 0.661 µM |  |  |  |  |  |  |
| CCOCC[C@H]1[C@@H]2CNC[C@]12c1ccc(Cl)c(Cl)c1 (racemic) | 0.000794 µM | 0.00398 µM | 0.0794 µM |  |  |  |  |  |  |
| Clc1ccc([C@]23CNC[C@H]2[C@@H]3COC2CCC2)cc1Cl (relative stereo) | 0.000316 µM | 0.000501 µM | 0.00398 µM |  |  |  |  |  |  |
| OC[C@@H]1[C@@H]2CNC[C@]12c1ccc(Cl)c(Cl)c1 (racemic) | 0.0513 µM | 0.182 µM | 0.479 µM |  |  |  |  |  |  |
| CSC[C@H]1[C@@H]2CNC[C@@]21c1ccc(Cl)c(Cl)c1 (stereo in doubt) | 0.000794 µM | 0.00501 µM | 0.0794 µM |  |  |  |  |  |  |
| Clc1ccc([C@]23CNC[C@H]2[C@@H]3COCC2CC2)cc1Cl (relative stereo) | 0.00501 µM | 0.0158 µM | 0.2 µM |  |  |  |  |  |  |
| CSC[C@@H]1[C@H]2CNC[C@]21c1ccc(Cl)c(Cl)c1 (stereo in doubt) | 0.0251 µM | 0.316 µM | 0.0631 µM |  |  |  |  |  |  |
| Fc1ccc(OC[C@H]2[C@@H]3CNC[C@@]32c2ccc(Cl)c(Cl)c2)cc1 (racemic) | 0.00126 µM | 0.0398 µM | 0.0794 µM |  |  |  |  |  |  |
| CCCOC[C@H]1[C@@H]2CNC[C@@]21c1ccc(Cl)c(Cl)c1 (stereo in doubt) | 0.000501 µM | 0.000501 µM | 0.02 µM |  |  |  |  |  |  |
| COC[C@H]1[C@@H]2CNC[C@@]21c1ccc2ccccc2c1 (relative stereo) | 0.0126 µM | 0.316 µM | 0.398 µM |  |  |  |  |  |  |
| CCOC[C@H]1[C@@H]2CNC[C@@]21c1ccc(Cl)c(Cl)c1 (relative stereo) | 0.000398 µM | 0.00158 µM | 0.0251 µM | > 9 µM | > 9 µM | > 9 µM | > 9 µM | 4 µM |  |
| OCC[C@H]1[C@@H]2CNC[C@]12c1ccc(Cl)c(Cl)c1 (racemic) | 0.00251 µM | 0.00794 µM | 0.0794 µM |  |  |  |  |  |  |
| Cc1csc(C[C@H]2[C@@H]3CNC[C@@]32c2ccc(Cl)c(Cl)c2)n1 (stereo in doubt) | 0.0002 µM | 0.000316 µM |  |  |  |  |  |  | 7.7 |
| COCC[C@H]1[C@@]2(c3ccc(Cl)c(Cl)c3)CNC[C@]12C (relative stereo) | 0.0316 µM | 1 µM | 0.126 µM |  |  |  |  |  |  |
| CCC[C@H]1[C@@H]2CNC[C@]12c1ccc(Cl)c(Cl)c1 (racemic) | 0.001 µM | 0.002 µM | 0.0251 µM |  |  |  |  |  |  |
| Clc1ccc([C@@]23CNC[C@@H]2[C@H]3COC2CCCC2)cc1Cl (stereo in doubt) | 0.00794 µM | 0.0126 µM | 0.1 µM |  |  |  |  |  |  |
| CCOCC[C@]1(c2ccc(Cl)c(Cl)c2)[C@@H]2CNC[C@@H]21 | 0.000501 µM | 0.00794 µM | 0.0158 µM |  |  |  |  | < 0.1 µM |  |
| CSC[C@H]1[C@@H]2CNC[C@@]21c1ccc(Cl)c(Cl)c1 (relative stereo) | 0.000398 µM | 0.00158 µM | 0.0398 µM |  |  |  |  |  |  |
| Clc1ccc([C@]23CNC[C@H]2[C@H]3COCC2CC2)cc1Cl (racemic) | 0.0316 µM | 0.126 µM | 0.501 µM |  |  |  |  |  |  |
| Cc1cnc([C@H]2[C@@H]3CNC[C@@]32c2ccc(Cl)c(Cl)c2)o1 (racemic) | 0.0158 µM | 0.02 µM | 0.126 µM |  |  |  |  |  |  |
